Screening results (PubChem)
Sampled rows, rich in hits. Any-hit rate of the full collection: about 3.7%.
DENV2 CPE rescue: inhibitors of DENV2 cytopathic effect, primary screen, cell-based, plate reader, single concentration | DENV2-infected cells, cytopathic effect rescue | CPE inhibition, % at 9.99 µM | actives 1.7% (n = 350,000) | AID 651640, 2012; in the data active means CPE inhibition above about 20%, passing the limit was not always enough; inconclusive means no clear call, values can overlap the other calls; tested in BHK-21 cells;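 further: 0% = median of neutral control wells and 100% = median of positive control wells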
FGF22 binding: binders of human FGF22 protein, primary screen, FGF22 synaptogenesis inhibitor project, biophysical, thermal shift, single point; recombinant FGF22 thermal shift, SYPRO orange fluorescence; percent of sucrose octasulfate shift, DMSO zero; activity (Tm shift, normalised), % at 9.99 µM; actives 1.5% (n = 340,000);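 active means mean Tm shift, scaled 0 neutral to 100 positive control, at about 1.3% or above, every replicate too, limit read from the data; inconclusive means no clear call, values can overlap the other calls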
Target sequence (Q9HCT0 whole entry, looked up): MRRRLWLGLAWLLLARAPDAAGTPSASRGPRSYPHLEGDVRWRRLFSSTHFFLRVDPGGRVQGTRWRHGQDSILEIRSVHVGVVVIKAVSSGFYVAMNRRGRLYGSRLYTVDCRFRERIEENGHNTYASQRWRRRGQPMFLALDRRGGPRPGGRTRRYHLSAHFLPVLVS
ERAP1 inh: human ERAP1 aminopeptidase inhibitors, primary screen, biochemical, single point, plate reader. Endoplasmic reticulum aminopeptidase 1 (Homo sapiens), Q9NZ08. actives 0.15% (n = 340,000). recombinant ERAP1, Leu-AMC fluorescence, 60 min. inhibition, % at 10.7 µM;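 active means mean replicate inhibition of at least 30%, or all replicates individually reaching that 30% level; inactive means mean below 30% and not every replicate reaching it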;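 further: 0% = neutral control wells and 100% = L-leucinethiol positive control wells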
E-selectin induc: E-selectin induction in HUVECs, primary screen, imaging, HUVEC, immunofluorescence imaging, single point. P16581. normalized: neutral wells 0, TNF-alpha wells 100. activation, % at 7.58 µM. actives 0.37% (n = 260,000). AID 686992, 2013;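 active means mean E-selectin-positive cell signal at least 10% of the positive control, reached in at least 60% of replicates, without over 20% cell loss; inconclusive means no rule given, readout overlaps actives, possibly toxicity-flagged; inactive means the rest, including those meeting only one limit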
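material = human umbilical vein endothelial cells (HUVEC), E-selectin induction | quantity = 3,000 cells/well | medium = EGM-2 growth medium on 0.1% gelatin-coated wells | technique = immunofluorescence imaging | read-out basis = % PE-positive cells | control set = TNF-alpha positive control, DMSO neutral control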
F508del corr: F508del CFTR correction, initial screen, CFBE line, single point. CFBE cells, YFP halide quenching; stimulated with forskolin plus potentiator P3; % fluorescence drop versus neutral controls. activity (quench increase), % at 7.58 µM. actives 0.36% (n = 350,000). AID 720511, 2013;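 active means mean added fluorescence quench of at least 8% versus neutral control, with both replicates also reaching 8%; inconclusive means only one of the mean or replicate conditions met; inactive means mean below 8% and not both replicates reaching 8%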;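 further: cells transiently co-express mutant CFTR-F508del with the halide-sensitive YFP; corrector assay measuring rescue of mutant channel to the surface after 24 h compound exposure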
Active calls of the source: *.

`Cc1noc(C)c1S(=O)(=O)Nc1ccc2c(c1)C(=O)N([C@H](C)CO)C[C@@H](C)[C@@H](CN(C)Cc1ccc(C(=O)O)cc1)OCCCC[C@H](C)O2` gave DENV2 CPE rescue -2, FGF22 binding 1.3*, ERAP1 inh 0, E-selectin induc 0 and F508del corr 0.
For CC(=O)Nc1cccc(C(=O)OC(C)C(=O)NC(=O)NC2CCCCC2)c1 (configuration not stated) the results were DENV2 CPE rescue 23*, FGF22 binding 0, ERAP1 inh 4, E-selectin induc 8 and F508del corr 2.
Screening COc1ccc(NC(=O)N[C@@H]2CC[C@@H](CCNS(=O)(=O)c3ccccc3F)O[C@@H]2CO)cc1 returned DENV2 CPE rescue -7, FGF22 binding 1, ERAP1 inh -2, E-selectin induc 0 and F508del corr 3.
For Cc1ccc(S(=O)(=O)Nc2ccc3c(c2)C(=O)N([C@@H](C)CO)C[C@H](C)[C@@H](CN(C)S(=O)(=O)c2ccc(Cl)cc2)OCCCC[C@@H](C)O3)cc1 the results were DENV2 CPE rescue 9, FGF22 binding 28*, E-selectin induc 0 and F508del corr 6.
Cc1c(C(=O)NC(=S)NCC(C)C)oc2ccccc12 was read as DENV2 CPE rescue 1, FGF22 binding 0, ERAP1 inh -3 and E-selectin induc 0.
`COc1ccc(Cl)cc1NC(=S)N1CCN(C(=O)C2CCCO2)CC1` (configuration not stated) gave DENV2 CPE rescue 1, FGF22 binding 0, ERAP1 inh 5 and F508del corr -1.
`CC(C)c1ccc(NC(=O)COc2ccccn2)cc1` gave DENV2 CPE rescue 14, FGF22 binding 43*, ERAP1 inh 0, E-selectin induc 6 and F508del corr -4.
Screening CC(C)NC(=O)Nc1ccc2c(c1)C(=O)N([C@@H](C)CO)C[C@@H](C)[C@H](CN(C)Cc1ccc(C(F)(F)F)cc1)O2 returned DENV2 CPE rescue 9, FGF22 binding 0, ERAP1 inh 1, E-selectin induc 38* and F508del corr 3.
For COc1ccc(NC(=O)c2oc3ccccc3c2CSC)cn1 the results were DENV2 CPE rescue -1, FGF22 binding 0, ERAP1 inh -5, E-selectin induc 0 and F508del corr -5.
`COC(=O)c1cn(CCCNC(=O)Nc2ccccc2)nn1` gave DENV2 CPE rescue 2, FGF22 binding 0, ERAP1 inh -2 and F508del corr -2.
For Cc1ccc([C@@H]2CC=C(C(=O)O)[C@H](c3ccc(Br)cc3)N2S(=O)(=O)c2ccc(C)cc2)cc1 the results were DENV2 CPE rescue 4, FGF22 binding 0, E-selectin induc 0 and F508del corr -4.
For O=C(C[C@H]1CC[C@@H]2[C@H](COC[C@H](O)CN2S(=O)(=O)c2cccc(Cl)c2)O1)N1CCOCC1 the results were DENV2 CPE rescue 21*, FGF22 binding 0, ERAP1 inh 0, E-selectin induc 0 and F508del corr 0.
Screening COc1ccccc1OCCNC(=O)CCNC(=O)c1ccccc1OC returned DENV2 CPE rescue 1, FGF22 binding 0, ERAP1 inh -2, E-selectin induc 0 and F508del corr 24*.
Screening COc1ccc(CNc2ncnc3c2[nH]c2cc(OC)c(OC)cc23)cc1 returned DENV2 CPE rescue 6, FGF22 binding 0, E-selectin induc 67* and F508del corr 0.
`C/C=C/c1cnc2c(c1)C(=O)N([C@H](C)CO)C[C@@H](C)[C@@H](CN(C)Cc1cncnc1)O2` gave DENV2 CPE rescue -1, FGF22 binding 0, ERAP1 inh 0, E-selectin induc 0 and F508del corr 0.
`CCOc1cc(N2CCOCC2)c(OCC)cc1NC(=O)[C@H](C)NC(=O)c1ccco1` gave DENV2 CPE rescue 37*, FGF22 binding -1, ERAP1 inh 0 and F508del corr 1.
For CCCCc1c(-c2cccc(Br)c2)ncn1CCc1ccccc1OC the results were DENV2 CPE rescue 1, FGF22 binding 35*, ERAP1 inh 0, E-selectin induc 0 and F508del corr 5.
C[C@H]1CN([C@@H](C)CO)C(=O)Cc2cc(NS(=O)(=O)c3ccccc3)ccc2O[C@@H]1CN(C)C(=O)Nc1ccccc1 was read as DENV2 CPE rescue 23*, FGF22 binding 0, ERAP1 inh 1, E-selectin induc 0 and F508del corr 1.
For C[C@H](CO)N1C[C@H](C)[C@@H](CN(C)CC2CCCCC2)OCCCC[C@H](C)Oc2ccc(NC(=O)Cc3ccccc3)cc2C1=O the results were DENV2 CPE rescue -3, FGF22 binding 0, ERAP1 inh -1, E-selectin induc 0 and F508del corr -3.
For COc1cccc(-c2nc3nc(C)cc(C)n3c2NC2CCCC2)c1 the results were DENV2 CPE rescue 30*, FGF22 binding 0, ERAP1 inh -1, E-selectin induc 0 and F508del corr 0.
`C[C@H](CO)N1C[C@H](C)[C@H](CN(C)Cc2ccc3c(c2)OCO3)Oc2ccc(NC(=O)NC3CCCCC3)cc2CC1=O` gave DENV2 CPE rescue 0, FGF22 binding 0, ERAP1 inh 0, E-selectin induc 2 and F508del corr -1.
CCNC(=S)N(CCN(C)C)Cc1cc2cc(OCC)ccc2[nH]c1=O was read as DENV2 CPE rescue 4, FGF22 binding 44*, ERAP1 inh -1, E-selectin induc 1 and F508del corr 2.
Screening CO[C@H]1CN(C)C(=O)c2cc(NS(=O)(=O)c3ccccc3)ccc2OC[C@@H](C)N(Cc2nccs2)C[C@H]1C returned DENV2 CPE rescue 3, FGF22 binding 0, ERAP1 inh -2, E-selectin induc 0 and F508del corr -2.
`O=C(O)[C@H]1CCCN1C(=O)c1ccccc1N1C(=O)[C@@H]2Cc3c([nH]c4ccccc34)C(c3cccc(Cl)c3)N2C1=O` (some centres not stated) gave DENV2 CPE rescue 3, FGF22 binding 0, ERAP1 inh 8 and F508del corr 1.
Screening C[C@H]1CCCCO[C@H](CN(C)C(=O)Nc2ccc3c(c2)OCO3)[C@@H](C)CN([C@@H](C)CO)C(=O)c2cc(NC(=O)c3ccncc3)ccc2O1 returned DENV2 CPE rescue 1, FGF22 binding 0, ERAP1 inh 0, E-selectin induc 0 and F508del corr -1.
CCOc1ccc(N(CC(=O)NC2CCCC2)S(=O)(=O)c2c(C)[nH]c(=O)[nH]c2=O)cc1 was read as DENV2 CPE rescue 54*, FGF22 binding 0, ERAP1 inh -8, E-selectin induc 0 and F508del corr 3.
`COc1cccc(NC(=O)c2cnc(SCC(=O)NCc3ccc4c(c3)OCO4)n(C)c2=O)c1` gave DENV2 CPE rescue -2, FGF22 binding 0, ERAP1 inh 1, E-selectin induc 1 and F508del corr 8.1*.
